# A selection: hits, their analogues and other compounds. The true share with any hit is near 3.9%.
# core dimer inh: blocks dimerization of HCV core protein; TR-FRET GST/Flag-core106 dimerization, 1536-well; inhibition, % at 5 µM; 0.33% of 300,000 active; AID 1899;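 active means inhibition above the mean of all tested compounds plus 3 SD, set per screening campaign, cut at about 45% in these data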
#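 assay system = GST-tagged and Flag-tagged HCV core protein residues 1-106 | controls = unlabelled core106 and no-GST-core106 wells | incubation = compound-protein-antibody incubation 4 h at 22.5 °C | probe or stimulus = Eu donor and XL665 acceptor anti-tag antibodies | read-out = % inhibition based on acceptor/donor emission ratio | signal = TR-FRET 671 and 617 nm emission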
# HSP90 refold inh: blocks HSP90-mediated luciferase refolding in reticulocyte lysate; Rabbit reticulocyte lysate, luciferase refolding luminescence, 3 h; inhibition, % at 5.6 µM; 0.91% of 290,000 active;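 active means inhibition above the screen-wide mean plus 3 SD, computed separately per campaign, cut at about 16% in these data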;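 further: 0% = DMSO wells and 100% = 60 µM geldanamycin wells; inhibitors lower the luminescence because luciferase stays unfolded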
# HSF1 inhib: HSF1 inhibition; NIH3T3-HGL HSE-luciferase, MG132-induced, luminescence 8 h; hits give low values; 0.77% of 300,000 active; activity change, negative = inhibition, % at 7.5 µM (by protocol);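 active means more than half of replicate wells show activity change below -50%, luminescence cut by over half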;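 further: luciferase reports HSF-1 transcriptional activity via heat shock element; 0% = median of DMSO wells and -100% = zero luminescence signal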
# HSF1 activator: increases HSF-1 driven luciferase reporter signal; NIH3T3-HGL HSF-1 luciferase reporter, MG132, 8 h; 100% = twice DMSO control signal; activation, % at 9 µM; AID 504408; 1.7% of 300,000 active;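 active means mean replicate activation of at least 50% with a set share of replicates each reaching 50%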;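 further: 0% = median of the neutral control wells and 100% = twice that signal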
# NS3 helicase inh: inhibitors of Hepatitis C virus NS3 helicase; NS3 helicase DNA unwinding, Cy5 molecular beacon fluorescence; inhibition, % at 10.9 µM; 0.56% of 290,000 active;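 active means inhibition above the mean of all tested compounds plus 3 SD, set per campaign, cut at about 35% in these data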;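 further: 0% = DMSO wells and 100% = thioflavine S control wells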
#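 test system = hepatitis C virus NS3 helicase domain fragment enzyme | reagent = annealed dual-labelled DNA beacon duplex, ATP-started | times = 1 h at 25 °C | detection = Cy5 fluorescence, 0 and 60 min reads | read-out basis = percent inhibition from t60/t0 fluorescence ratio | control set = DMSO and thioflavine S | replication = one well per compound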
# FID counter: counter-screen for HCV NS3 helicase inhibitors: DNA intercalator displacement. DNA fluorescent intercalator displacement, fluorescence. inhibition, % at 7.9 µM. 0.17% of 290,000 active. AID 1845; in the data active means inhibition above about 37%;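 further: 0% = vehicle and 100% = reference compound; higher means more ethidium bromide displaced from hairpin DNA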
# * hit, by the source's call; ? = inconclusive; . = no result shown.
SMILES,core dimer inh,HSP90 refold inh,HSF1 inhib,HSF1 activator,NS3 helicase inh,FID counter
CCOc1ccc(CCNC(=O)COC(=O)c2ccc(S(=O)(=O)N3CCCC3)cc2)cc1OCC,-6,.,-5,-5,.,.
Cc1ccc(S(=O)(=O)N2CCCCC2)cc1NC(=O)COC(=O)c1ccc2c(c1)OCO2,12,1,2,-6,-15,-16
O=c1[nH]c(-c2ccccc2)nc(-c2ccccc2)c1Cl,6,.,-7,-2,.,.
C/C(=N\Nc1nc(-c2cc(C)ccc2C)cs1)c1cc2ccccc2oc1=O,57*,-7,6,9,20,-7
CC(C)NCC(O)COCc1ccc(Cl)cc1 (centres undefined),-2,0,17,53*,-3,5
COc1ccc(C(=O)N=c2sc3c(C)ccc(OC)c3n2C)cc1OC,14,9,42,62*,-1,-2
O=C(NC(=S)NC(c1ccccc1)c1ccncc1)c1ccccc1 (centres undefined),-4,5,-20,-31,-6,-35
CSc1ccccc1C(=O)Nc1cccc(N(C)S(C)(=O)=O)c1,-16,-2,1,0,1,-3
Cc1ccc(NC(=O)C2CCN(C(=O)c3ccco3)CC2)cc1,8,-6,-6,-9,-1,-6
O=C1C2CC=C(Cl)CC2C(=O)N1CN(Cc1ccco1)CN1C(=O)C2CC=C(Cl)CC2C1=O (centres undefined),80*,-2,19,13,9,-6
O=C(N/N=C/c1cc([N+](=O)[O-])ccc1O)c1cccc(N2CCCC2=O)c1,-1,-4,-4,0,9,-20
O=C(CSc1c2c(nc3cc(Cl)ccc13)CCCC2)NCCCN1CCOCC1,6,0,141,189*,-20,14
Cc1ccc(NC(=O)CCC(=O)NNC(=O)COc2ccccc2)c(C)c1,-13,-1,0,-1,-2,-8
COc1ccc(CN(CC2CCC(C(=O)O)CC2)C(=S)Nc2cc(C)ccc2C)cc1 (centres undefined),.,4,.,.,7,-33
O=C(CCC(=O)c1cccs1)Nc1ccc(F)c(F)c1F,52*,0,9,17,5,-6
Cc1ccc(C(C)NC(=O)c2ccc3c(c2)OCO3)cc1C (centres undefined),-7,-2,-5,-3,2,-13
COc1ccccc1NC(=O)CSc1nnc(-c2ccncc2)o1,-1,3,-63*,-70,-4,-1
CCN(c1ccccc1)S(=O)(=O)c1ccc(C(=O)N(CCCN(C)C)c2nc3c(C)cccc3s2)cc1,-18,0,16,14,-40,37*
COc1ccc(-c2nc(CS(=O)CC(=O)NCc3cccnc3)c(C)o2)cc1 (centres undefined),-13,-1,-1,-17,-1,-13
Cc1ccc2oc(=O)c3cc(C(=O)NCCCN4CCCC(C)C4)sc3c2c1 (centres undefined),-14,2,10,-19,-15,39*
O=C(Nc1ccc2nc(-c3ccco3)c(-c3ccco3)nc2c1)NC1CC1,.,9,-4,9,47*,-6
COCCn1c(SCC(=O)NCCc2ccccc2)nnc1-c1ccco1,3,-2,27,55*,8,-5
CCCc1nnc(NC(=O)c2nc(S(=O)(=O)Cc3ccc(C)cc3)ncc2Cl)s1,-4,5,-80*,-82,26,-62
CCCCOc1ccc(S(N)(=O)=O)cc1,3,0,-9,-21,-1,0
Cc1ccc(C)c(NCC(O)c2ccccc2)c1 (centres undefined),0,1,3,7,-4,-6
SMILES,core dimer inh,HSP90 refold inh,HSF1 inhib,HSF1 activator,NS3 helicase inh,FID counter
COC(=O)CNc1c(-c2ccccn2)nc2ccc(Br)cn12,-6,-4,28,64*,5,0
Cc1ccc(N2CC(C(=O)N(C)CC(=O)Nc3ccc(Cl)c(C(F)(F)F)c3)CC2=O)cc1 (centres undefined),-1,.,0,-4,.,.
CC(C)CC(=O)NC(=S)Nc1ccccc1N1CCCC1,4,6,4,13,2,-13
CCCCN(C)C(=S)Nc1ccc2nc(N3CCN(CC)CC3)cc(C)c2c1,1,9,-64*,-71,-17,16
Cn1cc([N+](=O)[O-])c(C(=O)Nc2nccs2)n1,7,5,49,77*,-10,-2
N#C/C(=C\c1c(N2CCC(C(N)=O)CC2)nc2ccccn2c1=O)C(=O)NC1CCCCC1,0,-6,-1,8,-7,-33
O=C(Nc1ccc([N+](=O)[O-])cc1)C1C(c2ccccc2)=C1c1ccccc1,16,-2,165,178*,6,-1
NC(N)=NC1=NC(=O)/C(=C/c2ccccc2-n2cccn2)S1,-3,0,2,-3,6,-4
Cc1ccc(O)c(NC(=O)c2cc(-c3ccc(F)cc3)on2)c1,20,0,57,?,-9,-1
Cc1cc(N2C(=O)C(O)=C(C(=O)c3cc4ccccc4o3)C2c2ccc([N+](=O)[O-])cc2)no1 (centres undefined),16,-9,-9,-6,24,-8
Cc1cccc(C(=O)c2c(N)sc3c2CCCC3)c1,49*,4,0,2,26,-15
Cc1cc(=O)[nH]c(/N=C(\N)Nc2ccc3c(c2)OCCO3)n1,-5,-3,4,1,2,-3
Cc1c(NC(=O)C2CC(c3ccc(F)cc3)=NO2)c(=O)n(-c2ccccc2)n1C (centres undefined),-1,-5,-84*,-88,0,-2
CSc1c(C#N)c(N)nc2sc(C(=O)c3ccccc3)c(N)c12,2,0,81,116*,-3,2
COc1ccc(CN(C)C(=O)c2ccc(NS(=O)(=O)c3ccc(C)c([N+](=O)[O-])c3)cc2)c(OC)c1OC,6,.,-2,-9,.,.
COC(=O)C1(O)CC(CC(C)C)=NN1C(=O)c1ccccc1 (centres undefined),-1,-1,99,148*,10,-11
CC(=O)c1cc2c(ccc3ccccc32)oc1=O,.,-3,-4,-30,5,8
CC(Oc1ccccc1)C(=O)N1CCN(C(=O)C(C)Oc2ccccc2)CC1 (centres undefined),8,-1,-5,-14,-1,-9
N/C(=N\NC(=O)c1cccs1)c1cc2ccccc2oc1=O,-7,1,0,24,10,4
CCN1CCN(c2cc(C)c3cc(NC(=O)c4cncc(Br)c4)ccc3n2)CC1,-9,-1,-9,-17,-67,38*
CCCCn1c(NC(=O)c2ccco2)c(S(=O)(=O)c2ccc(C)cc2)c2nc3ccccc3nc21,.,7,58,137*,3,-14
COCCCn1c(SCC(=O)N2CCCC(C)C2)nnc1-c1ccco1 (centres undefined),-4,6,-11,-18,5,-17
COc1cc2c(=O)n(Cc3ccco3)c(=O)n(CC(=O)c3cccc(Br)c3)c2cc1OC,47*,-2,20,30,1,4

# Bioassay records: PubChem BioAssay, several laboratories
